Test results from ChEMBL document CHEMBL1821604, “Anticancer activity and cDNA microarray studies of a (RS)-1,2,3,5-tetrahydro-4,1-benzoxazepine-3-yl]-6-chloro-9H-purine, and an acyclic (RS)-O,N-acetalic 6-chloro-7H-purine” (Eur J Med Chem, 2011).

Key:
Format in all cases: functional
MCF7 [1] = assay: Down regulation of MGC42090 gene expression in human MCF7 cells at IC50 after 48 hrs by cDNA microarray technique relative to control
MCF7 [2] = assay: Down regulation of AF086546 gene expression in human MCF7 cells at IC50 after 48 hrs by cDNA microarray technique relative to control
Procedure, shortened: (§1)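 8 × 10⁶ cells exposed 48 h to compound at its IC50 concentration; total RNA isolated with trizol/chloroform and RNeasy columns including on-column DNase step; RNA quantified by OD 260/280; DMSO-treated cultures as control.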

HT-29 [3] = assay: Down regulation of MGC35130 gene expression in human HT-29 cells at IC50 after 48 hrs by cDNA microarray technique relative to control
MCF7 [4] = assay: Down regulation of DOK5 gene expression in human MCF7 cells at IC50 after 48 hrs by cDNA microarray technique relative to control
Procedure, shortened: (§2)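 Cells (8 × 10⁶) were cultured in DMEM with 10% heat-inactivated FBS at 37 °C under 5% CO₂. They were exposed for 48 h to compound at its IC₅₀, with DMSO-treated parallel cultures as controls (final DMSO ≤0.1% v/v). Total RNA was isolated by trizol/chloroform phase separation, RNeasy column cleanup and on-column DNase, then quantified by OD260/OD280. Expression was profiled by cDNA microarray relative to control.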

HT-29 [5] = assay: Upregulation of PDGFA gene expression in human HT-29 cells at IC50 after 48 hrs by cDNA microarray technique relative to control
MCF7 [6] = assay: Down regulation of CD72 gene expression in human MCF7 cells at IC50 after 48 hrs by cDNA microarray technique relative to control; procedure, shortened: as §1
HT-29 [7] = assay: Down regulation of POU6F1 gene expression in human HT-29 cells at IC50 after 48 hrs by cDNA microarray technique relative to control
MCF7 [8] = assay: Down regulation of C20orf54 gene expression in human MCF7 cells at IC50 after 48 hrs by cDNA microarray technique relative to control; procedure, shortened: as §1
HT-29 [9] = assay: Down regulation of KCNJ16 gene expression in human HT-29 cells at IC50 after 48 hrs by cDNA microarray technique relative to control; procedure, shortened: as §2
HT-29 [10] = assay: Upregulation of AVIL gene expression in human HT-29 cells at IC50 after 48 hrs by cDNA microarray technique relative to control
MCF7 [11] = assay: Down regulation of ATP1B4 gene expression in human MCF7 cells at IC50 after 48 hrs by cDNA microarray technique relative to control; procedure, shortened: as §1
HT-29 [12] = assay: Upregulation of HOXB8 gene expression in human HT-29 cells at IC50 after 48 hrs by cDNA microarray technique relative to control
HT-29 [13] = assay: Down regulation of DNAJC5B gene expression in human HT-29 cells at IC50 after 48 hrs by cDNA microarray technique relative to control; procedure, shortened: as §2
MCF7 [14] = assay: Down regulation of BDKRB1 gene expression in human MCF7 cells at IC50 after 48 hrs by cDNA microarray technique relative to control; procedure, shortened: as §1
HT-29 [15] = assay: Upregulation of Beta4GalNAc-T4 gene expression in human HT-29 cells at IC50 after 48 hrs by cDNA microarray technique relative to control
HT-29 [16] = assay: Down regulation of TNPO1 gene expression in human HT-29 cells at IC50 after 48 hrs by cDNA microarray technique relative to control
HT-29 [17] = assay: Upregulation of KIAA0553 gene expression in human HT-29 cells at IC50 after 48 hrs by cDNA microarray technique relative to control
MCF7 [18] = assay: Upregulation of LRRC48 gene expression in human MCF7 cells at IC50 after 48 hrs by cDNA microarray technique relative to control
HT-29 [19] = assay: Down regulation of LOC203427 gene expression in human HT-29 cells at IC50 after 48 hrs by cDNA microarray technique relative to control
HT-29 [20] = assay: Down regulation of BAP1 gene expression in human HT-29 cells at IC50 after 48 hrs by cDNA microarray technique relative to control; procedure, shortened: as §1
MCF7 [21] = assay: Upregulation of CD1B gene expression in human MCF7 cells at IC50 after 48 hrs by cDNA microarray technique relative to control
HT-29 [22] = assay: Down regulation of SLC39A7 gene expression in human HT-29 cells at IC50 after 48 hrs by cDNA microarray technique relative to control
MCF7 [23] = assay: Down regulation of P2RY13 gene expression in human MCF7 cells at IC50 after 48 hrs by cDNA microarray technique relative to control
HT-29 [24] = assay: Down regulation of TAF5L gene expression in human HT-29 cells at IC50 after 48 hrs by cDNA microarray technique relative to control
HT-29 [25] = assay: Down regulation of DT1P1A10 gene expression in human HT-29 cells at IC50 after 48 hrs by cDNA microarray technique relative to control; procedure, shortened: as §2
HT-29 [26] = assay: Down regulation of ANP32D gene expression in human HT-29 cells at IC50 after 48 hrs by cDNA microarray technique relative to control; procedure, shortened: as §1
MCF7 [27] = assay: Upregulation of GABARAPL1 gene expression in human MCF7 cells at IC50 after 48 hrs by cDNA microarray technique relative to control
HT-29 [28] = assay: Down regulation of RALGDS gene expression in human HT-29 cells at IC50 after 48 hrs by cDNA microarray technique relative to control
HT-29 [29] = assay: Down regulation of RXRB gene expression in human HT-29 cells at IC50 after 48 hrs by cDNA microarray technique relative to control
HT-29 [30] = assay: Down regulation of GANAB gene expression in human HT-29 cells at IC50 after 48 hrs by cDNA microarray technique relative to control; procedure, shortened: as §2
MCF7 [31] = assay: Down regulation of TSGA10 gene expression in human MCF7 cells at IC50 after 48 hrs by cDNA microarray technique relative to control
HT-29 [32] = assay: Down regulation of PYCRL gene expression in human HT-29 cells at IC50 after 48 hrs by cDNA microarray technique relative to control
HT-29 [33] = assay: Down regulation of CKLFSF5 gene expression in human HT-29 cells at IC50 after 48 hrs by cDNA microarray technique relative to control; procedure, shortened: as §1
MCF7 [34] = assay: Upregulation of ST3GAL1 gene expression in human MCF7 cells at IC50 after 48 hrs by cDNA microarray technique relative to control
MCF7 [35] = assay: Upregulation of UNQ739 gene expression in human MCF7 cells at IC50 after 48 hrs by cDNA microarray technique relative to control
HT-29 [36] = assay: Down regulation of ZNF482 gene expression in human HT-29 cells at IC50 after 48 hrs by cDNA microarray technique relative to control
MCF7 [37] = assay: Upregulation of ERN1 gene expression in human MCF7 cells at IC50 after 48 hrs by cDNA microarray technique relative to control
HT-29 [38] = assay: Down regulation of PCSK9 gene expression in human HT-29 cells at IC50 after 48 hrs by cDNA microarray technique relative to control

Q: For `COC(CN(c1ccccc1CO)S(=O)(=O)c1ccccc1[N+](=O)[O-])n1cnc2ncnc(Cl)c21` (racemic), which “fold change (FC)” value (MCF7 [1]) is on record?
A: Its value is -2.03.

Q: What about the “fold change (FC)” value (MCF7 [2]) of the same compound?
A: Its value is -2.14.

Q: What about the “fold change (FC)” value (HT-29 [3]) of the same compound?
A: The value was -2.05.

Q: And the “fold change (FC)” value (MCF7 [4])?
A: The value was -2.11.

Q: What about the “fold change (FC)” value (HT-29 [5]) of the same compound?
A: Its value is 2.15.

Q: And the “fold change (FC)” value (MCF7 [6])?
A: Its value is -2.17.

Q: And the “fold change (FC)” value (HT-29 [7])?
A: The value was -3.13.

Q: What about the “fold change (FC)” value (MCF7 [8]) of the same compound?
A: Its value is -2.14.

Q: And the “fold change (FC)” value (HT-29 [9])?
A: The value was -2.21.

Q: What about the “fold change (FC)” value (HT-29 [10]) of the same compound?
A: Its value is 2.46.

Q: And the “fold change (FC)” value (MCF7 [11])?
A: The value was -2.07.

Q: What about the “fold change (FC)” value (HT-29 [12]) of the same compound?
A: Its value is 2.11.

Q: What about the “fold change (FC)” value (HT-29 [13]) of the same compound?
A: Its value is -2.49.

Q: And the “fold change (FC)” value (MCF7 [14])?
A: The value was -2.48.

Q: What about the “fold change (FC)” value (HT-29 [15]) of the same compound?
A: Its value is 3.08.

Q: For `O=C(OCC1c2ccccc2-c2ccccc21)N1CC(n2cnc3c(Cl)ncnc32)OCc2ccccc21` (racemic), which “fold change (FC)” value (HT-29 [16]) is on record?
A: Its value is -2.5.

Q: And the “fold change (FC)” value (HT-29 [17])?
A: The value was 2.07.

Q: What about the “fold change (FC)” value (MCF7 [18]) of the same compound?
A: The value was 2.18.

Q: What about the “fold change (FC)” value (HT-29 [19]) of the same compound?
A: Its value is -2.13.

Q: What about the “fold change (FC)” value (HT-29 [20]) of the same compound?
A: Its value is -2.13.

Q: And the “fold change (FC)” value (MCF7 [21])?
A: Its value is 2.31.

Q: And the “fold change (FC)” value (HT-29 [22])?
A: Its value is -2.19.

Q: And the “fold change (FC)” value (MCF7 [23])?
A: The value was -3.05.

Q: And the “fold change (FC)” value (HT-29 [24])?
A: Its value is -2.18.

Q: What about the “fold change (FC)” value (HT-29 [25]) of the same compound?
A: The value was -2.28.

Q: What about the “fold change (FC)” value (HT-29 [26]) of the same compound?
A: Its value is -2.8.

Q: What about the “fold change (FC)” value (MCF7 [27]) of the same compound?
A: The value was 2.07.

Q: And the “fold change (FC)” value (HT-29 [28])?
A: The value was -2.01.

Q: And the “fold change (FC)” value (HT-29 [29])?
A: The value was -2.1.

Q: And the “fold change (FC)” value (HT-29 [30])?
A: The value was -2.04.

Q: What about the “fold change (FC)” value (MCF7 [31]) of the same compound?
A: The value was -3.3.

Q: And the “fold change (FC)” value (HT-29 [32])?
A: Its value is -2.36.

Q: And the “fold change (FC)” value (HT-29 [33])?
A: The value was -2.19.

Q: What about the “fold change (FC)” value (MCF7 [34]) of the same compound?
A: The value was 6.38.

Q: And the “fold change (FC)” value (MCF7 [35])?
A: The value was 4.07.

Q: What about the “fold change (FC)” value (HT-29 [36]) of the same compound?
A: Its value is -2.28.

Q: What about the “fold change (FC)” value (MCF7 [37]) of the same compound?
A: Its value is 2.81.

Q: What about the “fold change (FC)” value (HT-29 [38]) of the same compound?
A: The value was -2.32.
